Reference: ChEMBL document CHEMBL1149329, “Synthesis and biological activity of sulfonamide derivatives of epipodophyllotoxin” (J Med Chem, 2004)
Values joined by “and” are separate entries in the source; they are usually repeats but may differ in a detail not shown here. Identical values can stand only once.

Legend:
[1] = molecular target: DNA topoisomerase II (Homo sapiens) (UniProt P11388+Q02880); experiment: Inhibition of human DNA Topoisomerase II mediated DNA cleavage through the stabilization of transient DAN/topoisomerase II cleavage complex; assay type: protein assay
In short: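 Supercoiled pBS DNA (0.1 μg) preincubated 15 min at 30 °C with drug at 50 μM in 50 mM Tris-HCl pH 7.5, 1 mM ATP, 120 mM KCl, 10 mM MgCl2, 0.5 mM DTT, 0.1 mM EDTA, BSA. Two units human topo II added, 30 min at 30 °C. SDS/proteinase K digestion 30 min at 55 °C. 1% agarose gel with ethidium bromide; linear DNA percentage read, mean of three independent experiments.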

L1210 [2] = experiment: Percent of L1210 cells in the G2+M phase of the cell cycle at a compound concentration of 5 uM; Toxic at 10 uM; assay type: functional, Mus musculus
In short: (§1)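 L1210 cells (2.5 × 10⁵ cells/mL) were incubated for 21 h with compound at the stated concentration. Flow cytometry was run on 10⁴ cells per sample, and the percentage of cells in G2+M was recorded.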

L1210 [3] = experiment: Inhibitory concentration required to reduce 50 percent L1210 cell growth; assay type: functional, cell-based; settings: Mus musculus
In short: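 L1210 cells were grown in RPMI 1640 with 10% fetal calf serum, 2 mM glutamine, antibiotics and 10 mM HEPES (pH 7.4). Cells were exposed to compound for 48 h. MTT was then added for 4 h at 37 °C, and formazan was dissolved in DMSO and read at 540 nm. IC50 is the concentration reducing OD by 50%, from linear regression on the linear part of the curve. Triplicate.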

L1210 [4] = experiment: Percent of L1210 cells in the G2+M phase of the cell cycle at a compound concentration of 50 uM; assay type: functional, Mus musculus; in short: as §1
P388 [5] = experiment: Evaluated for long-term survivors scored at day 60; 0/6; assay type: functional, Mus musculus
P388 [6] = experiment: Antitumor activity against P388 leukemia at dose range of 12.5-200 mg/kg on day 1, activity expressed as maximum tolerated dose; assay type: functional, Mus musculus
P388 [7] = experiment: Median survival time of treated animals/median survival time of control animals; assay type: functional, Mus musculus
L1210 [8] = experiment: Percent of L1210 cells in the G2+M phase of the cell cycle at a compound concentration of 0.5 uM; assay type: functional, Mus musculus; in short: as §1
A549 [9] = experiment: Antitumor activity against A549 non small cell carcinoma at dose range of 25-100 mg/kg on day 14, 21, 28; activity expressed as maximum tolerated dose; assay type: functional, Homo sapiens
In short: (§2)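 A549 human lung tumour cells were implanted orthotopically, 10⁶ cells through the chest wall into the left pleural space of anaesthetised BALB/C nude mice. Once tumours were established, drug was given iv on days 14, 21 and 28 after tumour cell injection. The endpoint was life span, expressed as T/C (%) = median survival time of treated/control × 100. MTD was the dose causing no toxic death and/or no weight loss >20%.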

L1210 [10] = experiment: Percent of L1210 cells in the G2+M phase of the cell cycle at a compound concentration of 0.25 uM; assay type: functional, Mus musculus; in short: as §1
L1210 [11] = experiment: Percent of L1210 cells in the G2+M phase of the cell cycle at a compound concentration of 1 uM; assay type: functional, Mus musculus; in short: as §1
A549 [12] = experiment: Antitumor activity against A549 non small cell carcinoma at dose range of 3.12-12.5 mg/kg on day 14, 21, 28; activity expressed as maximum tolerated dose; assay type: functional, Homo sapiens; in short: as §2
P388 [13] = experiment: Antitumor activity against P388 leukemia at dose range of 1.56-25 mg/kg on day 1, activity expressed as maximum tolerated dose; assay type: functional, Mus musculus
L1210 [14] = experiment: Percent of L1210 cells in the G2+M phase of the cell cycle at a compound concentration of 25 uM; assay type: functional, Mus musculus; in short: as §1
P388 [15] = experiment: Antitumor activity against P388 leukemia at dose range of 3.12-50 mg/kg on day 1, activity expressed as maximum tolerated dose; assay type: functional, Mus musculus
L1210 [16] = experiment: Percent of L1210 cells in the G2+M phase of the cell cycle at a compound concentration of 2.5 uM; assay type: functional, Mus musculus; in short: as §1
A549 [17] = experiment: Antitumor activity against A549 non small cell carcinoma at dose range of 1.56-6.25 mg/kg on day 14, 21, 28; activity expressed as maximum tolerated dose; assay type: functional, Homo sapiens; in short: as §2
L1210 [18] = experiment: Percent of L1210 cells in the G2+M phase of the cell cycle at a compound concentration of 0.1 uM; assay type: functional, Mus musculus; in short: as §1
[19] = Median survival time of treated animals/median survival time of control animals; ranges from 126-159; assay type: functional; in short: as §2
A549 [20] = experiment: Antitumor activity against A549 non small cell carcinoma at dose range of 6.25-25 mg/kg on day 14, 21, 28; activity expressed as maximum tolerated dose; assay type: functional, Homo sapiens; in short: as §2

| Structure (SMILES) | Activity [1] | IC50 (L1210 [3]) [nM] | LTS (P388 [5]) | T/C (P388 [7]) | other results |
| --- | --- | --- | --- | --- | --- |
| COc1cc([C@@H]2c3cc4c(cc3[C@@H](NS(=O)(=O)c3c(F)c(F)c(F)c(F)c3F)[C@H]3COC(=O)[C@H]23)OCO4)cc(OC)c1O | 0 | 1000 | – | – | Effect (L1210 [2]): 52% |
| COc1cc([C@@H]2c3cc4c(cc3[C@@H](NS(=O)(=O)CCCN)[C@H]3COC(=O)[C@H]23)OCO4)cc(OC)c1O | 45 | 2500 | – | – | Effect (L1210 [4]): 75% |
| COc1cc([C@@H]2c3cc4c(cc3[C@@H](NS(=O)(=O)N3CCCCC3)[C@H]3COC(=O)[C@H]23)OCO4)cc(OC)c1O | 34 | 120 | 0 | 121% | MTD (P388 [6]): 200; Effect (L1210 [8]): 77% |
| COc1cc([C@@H]2c3cc4c(cc3[C@@H](NS(=O)(=O)N3CCOCC3)[C@H]3COC(=O)[C@H]23)OCO4)cc(OC)c1O | 31 | 100 | 0 | 235% and 155% | MTD (A549 [9]): 50; Effect (L1210 [10]): 76%; MTD (P388 [6]): 200 |
| CCCCCCCCS(=O)(=O)N[C@@H]1c2cc3c(cc2[C@@H](c2cc(OC)c(O)c(OC)c2)[C@H]2C(=O)OC[C@@H]21)OCO3 | 35 | 250 | – | – | Effect (L1210 [11]): 76% |
| CCN(CC)S(=O)(=O)N[C@@H]1c2cc3c(cc2[C@@H](c2cc(OC)c(O)c(OC)c2)[C@H]2C(=O)OC[C@@H]21)OCO3 | 24 | 83 | 0 | 106% and 120% | MTD (A549 [12]): 6.25; Effect (L1210 [10]): 86%; MTD (P388 [13]): 25 |
| CCCCCCCCCCCCCCCCS(=O)(=O)N[C@@H]1c2cc3c(cc2[C@@H](c2cc(OC)c(O)c(OC)c2)[C@H]2C(=O)OC[C@@H]21)OCO3 | 0 | 5500 | – | – | Effect (L1210 [14]): 73% |
| COc1cc([C@@H]2c3cc4c(cc3[C@@H](NS(=O)(=O)c3cccs3)[C@H]3COC(=O)[C@H]23)OCO4)cc(OC)c1O | 9 | 170 | 0 | 102% | MTD (P388 [15]): 12.5; Effect (L1210 [8]): 71% |
| COc1cc([C@@H]2c3cc4c(cc3[C@@H](N)[C@H]3COC(=O)[C@H]23)OCO4)cc(OC)c1O | 0 | 630 | – | – | Effect (L1210 [16]): 57% |
| COc1cc([C@@H]2c3cc4c(cc3[C@@H](NS(=O)(=O)N3CCN(C)CC3)[C@H]3COC(=O)[C@H]23)OCO4)cc(OC)c1O | 45 | 48 | 0 | 229% | MTD (A549 [17]): 6.25; Effect (L1210 [18]): 84%; MTD (P388 [13]): 12.5; T/C [19]: 159% |
| COc1cc([C@@H]2c3cc4c(cc3[C@@H](NS(=O)(=O)N(C)C)[C@H]3COC(=O)[C@H]23)OCO4)cc(OC)c1O | 44 | 37 | 0 | 192% and 133% | MTD (A549 [20]): 6.25; Effect (L1210 [10]): 66%; MTD (P388 [6]): 100 |
